Results taken from ChEMBL document CHEMBL1157693, “Microwave assisted synthesis and antimicrobial activity of 2-quinoxalinone-3-hydrazone derivatives” (2010).
Values after ≈ are worked out from the molar mass of the structure shown. Active and inactive are the calls of the source. The rule behind the calls is not given here.

What was measured:
Format in all cases: functional
[1] = test system: Pseudomonas aeruginosa; assay: Antibacterial activity against Pseudomonas aeruginosa NCIB 950 after 24 hrs by agar well diffusion method
Outline: (§1)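 Agar well diffusion. Clinical isolates were first checked for viability, then grown in nutrient broth for 8 h at 37 °C. About 0.2 ml of broth culture was mixed into 18 ml molten diagnostic sensitivity test agar cooled to 45 °C and poured into plates. Compounds in DMSO went into bored wells, with streptomycin as reference. Plates stood 1 h for diffusion, then were incubated upright at 37 °C for 24 h. Clear inhibition zones were read in mm.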

[2] = test system: Bacillus subtilis; assay: Antibacterial activity against Bacillus subtilis NCIB 3610 after 24 hrs by agar well diffusion method; outline: as §1
[3] = test system: Bacillus subtilis; assay: Antibacterial activity against Bacillus subtilis NCIB 3610 after 72 hrs; details: NCIB 3610, 72 h
Outline: (§2)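 MIC by the Russell and Furr method, run on selected Gram-positive and Gram-negative strains. Once the agar had set and its surface had dried, nutrient agar plates were streaked with overnight broth cultures. They were incubated at 37 °C for up to 72 h and scored for presence or absence of growth.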

[4] = test system: Staphylococcus aureus; assay: Antibacterial activity against Staphylococcus aureus NCIB 8588 after 24 hrs by agar well diffusion method; outline: as §1
[5] = test system: Bacillus anthracis; assay: Antibacterial activity against Bacillus anthracis after 72 hrs
[6] = test system: Geobacillus stearothermophilus; assay: Antibacterial activity against Bacillus stearothermophilus NCIB 8222 after 24 hrs by agar well diffusion method; outline: as §1
[7] = test system: Escherichia coli; assay: Antibacterial activity against Escherichia coli NCIB 86 after 24 hrs by agar well diffusion method; outline: as §1
[8] = test system: Klebsiella pneumoniae; assay: Antibacterial activity against Klebsiella pneumoniae NCIB 418 after 72 hrs; outline: as §2
[9] = test system: Escherichia coli; assay: Antibacterial activity against Escherichia coli NCIB 86 after 72 hrs; outline: as §2
[10] = test system: Shigella dysenteriae; assay: Antibacterial activity against Shigella dysenteriae after 72 hrs
Outline: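 MIC by agar dilution: compound-containing nutrient agar was set and surface-dried, then streaked with overnight broth culture of the clinical isolate. Incubated at 37 °C for up to 72 h and scored for presence or absence of growth. Streptomycin was the reference.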

[11] = test system: Candida albicans; assay: Antifungal activity against Candida albicans after 3 days by agar well diffusion method
[12] = test system: Klebsiella pneumoniae; assay: Antibacterial activity against Klebsiella pneumoniae NCIB 418 after 24 hrs by agar well diffusion method; outline: as §1
[13] = test system: Geobacillus stearothermophilus; assay: Antibacterial activity against Bacillus stearothermophilus NCIB 8222 after 72 hrs; details: NCIB 8222, 72 h; outline: as §2
[14] = test system: Bacillus cereus; assay: Antibacterial activity against Bacillus cereus NCIB 6349 after 24 hrs by agar well diffusion method; outline: as §1
[15] = test system: Bacillus cereus; assay: Antibacterial activity against Bacillus cereus NCIB 6349 after 72 hrs; outline: as §2
[16] = test system: Pseudomonas fluorescens; assay: Antibacterial activity against Pseudomonas fluorescens NCIB 3756 after 24 hrs by agar well diffusion method; outline: as §1
[17] = test system: Shigella dysenteriae; assay: Antibacterial activity against Shigella dysenteriae after 24 hrs by agar well diffusion method
[18] = test system: Bacillus anthracis; assay: Antibacterial activity against Bacillus anthracis after 24 hrs by agar well diffusion method
[19] = test system: Staphylococcus aureus; assay: Antibacterial activity against Staphylococcus aureus NCIB 8588 after 72 hrs; details: NCIB 8588, 72 h; outline: as §2

Molecule | inhibition zone (IZ) [1] | inhibition zone (IZ) [2] | MIC [3] | inhibition zone (IZ) [4] | MIC [5] | inhibition zone (IZ) [6] | inhibition zone (IZ) [7] | MIC ([8]; NCIB 418, 72 h) | MIC ([9]; NCIB 86, 72 h) | MIC [10] | inhibition zone (IZ) [11] | inhibition zone (IZ) [12] | MIC [13] | inhibition zone (IZ) [14] | MIC ([15]; NCIB 6349, 72 h) | inhibition zone (IZ) [16] | inhibition zone (IZ) [17] | inhibition zone (IZ) [18] | MIC [19] | also measured
CC(C)=NNc1nc2ccccc2[nH]c1=O | 0 mm | 30 mm | 7.8 µg/mL (≈ 36.1 µM) | 12 mm | 62.5 µg/mL (≈ 289 µM) | 30 mm | 30 mm | 15.6 µg/mL (≈ 72.1 µM) | 7.8 µg/mL (≈ 36.1 µM) | 31.3 µg/mL (≈ 145 µM) | 31 mm | 12 mm | 7.8 µg/mL (≈ 36.1 µM) | 24 mm | 15.6 µg/mL (≈ 72.1 µM) | 0 mm | 13 mm | 14 mm | 62.5 µg/mL (≈ 289 µM) | –
CN[C@@H]1[C@H](O[C@H]2[C@H](O[C@H]3[C@H](O)[C@@H](O)[C@H](N=C(N)N)[C@@H](O)[C@@H]3N=C(N)N)O[C@@H](C)[C@]2(O)C=O)O[C@@H](CO)[C@H](O)[C@H]1O [STREPTOMYCIN] | 0 mm | 20 mm | 15.6 µg/mL (≈ 26.8 µM) | 21 mm | 31.3 µg/mL (≈ 53.8 µM) | 23 mm | 0 mm | – | – | 15.6 µg/mL (≈ 26.8 µM) | inactive | 0 mm | 7.8 µg/mL (≈ 13.4 µM) | 28 mm | 7.8 µg/mL (≈ 13.4 µM) | 30 mm | 22 mm | 18 mm | 7.8 µg/mL (≈ 13.4 µM) | MIC [8]: inactive; MIC [9]: inactive
CCC(CC)=NNc1nc2ccccc2[nH]c1=O | 0 mm | 20 mm | 31.3 µg/mL (≈ 128 µM) | 10 mm | inactive | 25 mm | 15 mm | 31.3 µg/mL (≈ 128 µM) | 31.3 µg/mL (≈ 128 µM) | inactive | 18 mm | 15 mm | 7.8 µg/mL (≈ 31.9 µM) | 28 mm | 7.8 µg/mL (≈ 31.9 µM) | 0 mm | 0 mm | 0 mm | 62.5 µg/mL (≈ 256 µM) | –
O=c1[nH]c2ccccc2nc1N/N=C1\CCCCC1Br (stereo not drawn) | 0 mm | 20 mm | 7.8 µg/mL (≈ 23.3 µM) | 13 mm | 15.6 µg/mL (≈ 46.5 µM) | 13 mm | 13 mm | 31.3 µg/mL (≈ 93.4 µM) | 31.3 µg/mL (≈ 93.4 µM) | 15.6 µg/mL (≈ 46.5 µM) | 19 mm | 12 mm | 31.3 µg/mL (≈ 93.4 µM) | 28 mm | 7.8 µg/mL (≈ 23.3 µM) | 0 mm | 15 mm | 19 mm | 31.3 µg/mL (≈ 93.4 µM) | –
CC1CCCC/C1=N\Nc1nc2ccccc2[nH]c1=O (stereo not drawn) | 0 mm | 12 mm | 62.5 µg/mL (≈ 231 µM) | 19 mm | 15.6 µg/mL (≈ 57.7 µM) | 25 mm | 12 mm | 7.8 µg/mL (≈ 28.9 µM) | 31.3 µg/mL (≈ 116 µM) | inactive | 14 mm | 15 mm | 7.8 µg/mL (≈ 28.9 µM) | 13 mm | 15.6 µg/mL (≈ 57.7 µM) | 13 mm | 0 mm | 16 mm | 7.8 µg/mL (≈ 28.9 µM) | –
O=C1Nc2ccc(Cl)cc2/C1=N/Nc1nc2ccccc2[nH]c1=O | 0 mm | 20 mm | 15.6 µg/mL (≈ 45.9 µM) | 25 mm | 15.6 µg/mL (≈ 45.9 µM) | 24 mm | 19 mm | 7.8 µg/mL (≈ 23 µM) | 15.6 µg/mL (≈ 45.9 µM) | 62.5 µg/mL (≈ 184 µM) | 18 mm | 20 mm | 7.8 µg/mL (≈ 23 µM) | 28 mm | 7.8 µg/mL (≈ 23 µM) | 0 mm | 10 mm | 20 mm | 7.8 µg/mL (≈ 23 µM) | –
O=c1[nH]c2ccccc2nc1N/N=C1\CCCCC1Cl (stereo not drawn) | 0 mm | 16 mm | 15.6 µg/mL (≈ 53.7 µM) | 12 mm | 31.3 µg/mL (≈ 108 µM) | 14 mm | 12 mm | 31.3 µg/mL (≈ 108 µM) | 62.5 µg/mL (≈ 215 µM) | inactive | 15 mm | 13 mm | 31.3 µg/mL (≈ 108 µM) | 12 mm | 31.3 µg/mL (≈ 108 µM) | 9 mm | 0 mm | 14 mm | 62.5 µg/mL (≈ 215 µM) | –
Cc1ccc2c(c1)/C(=N/Nc1nc3ccccc3[nH]c1=O)C(=O)N2 | 0 mm | 15 mm | 31.3 µg/mL (≈ 98 µM) | 19 mm | inactive | 13 mm | 14 mm | 15.6 µg/mL (≈ 48.9 µM) | 31.3 µg/mL (≈ 98 µM) | 31.3 µg/mL (≈ 98 µM) | 30 mm | 17 mm | 62.5 µg/mL (≈ 196 µM) | 10 mm | 62.5 µg/mL (≈ 196 µM) | 0 mm | 14 mm | 0 mm | 15.6 µg/mL (≈ 48.9 µM) | –
O=C1Nc2ccccc2/C1=N/Nc1nc2ccccc2[nH]c1=O | 17 mm | 14 mm | 62.5 µg/mL (≈ 205 µM) | 19 mm | 125 µg/mL (≈ 409 µM) | 13 mm | 10 mm | 62.5 µg/mL (≈ 205 µM) | 125 µg/mL (≈ 409 µM) | 15.6 µg/mL (≈ 51.1 µM) | 20 mm | 12 mm | 62.5 µg/mL (≈ 205 µM) | 0 mm | – | 0 mm | 0 mm | 11 mm | 31.3 µg/mL (≈ 103 µM) | MIC [15]: inactive
C/C(=N\Nc1nc2ccccc2[nH]c1=O)c1cc2ccccc2oc1=O | 0 mm | 32 mm | 7.8 µg/mL (≈ 22.5 µM) | 15 mm | 62.5 µg/mL (≈ 180 µM) | 28 mm | 30 mm | 31.3 µg/mL (≈ 90.4 µM) | 31.3 µg/mL (≈ 90.4 µM) | inactive | 29 mm | 20 mm | 31.3 µg/mL (≈ 90.4 µM) | 20 mm | 31.3 µg/mL (≈ 90.4 µM) | 0 mm | 0 mm | 18 mm | 31.3 µg/mL (≈ 90.4 µM) | –
C/C(=N\Nc1nc2ccccc2[nH]c1=O)c1cc2cc(C)ccc2oc1=O | 10 mm | 16 mm | 31.3 µg/mL (≈ 86.9 µM) | 19 mm | 62.5 µg/mL (≈ 173 µM) | 15 mm | 15 mm | 31.3 µg/mL (≈ 86.9 µM) | 62.5 µg/mL (≈ 173 µM) | 62.5 µg/mL (≈ 173 µM) | 10 mm | 19 mm | 31.3 µg/mL (≈ 86.9 µM) | 25 mm | 7.8 µg/mL (≈ 21.6 µM) | 0 mm | 12 mm | 14 mm | 15.6 µg/mL (≈ 43.3 µM) | –
C/C(=N\Nc1nc2ccccc2[nH]c1=O)c1cc2cc(Br)ccc2oc1=O | 0 mm | 30 mm | 7.8 µg/mL (≈ 18.3 µM) | 14 mm | 62.5 µg/mL (≈ 147 µM) | 29 mm | 18 mm | 62.5 µg/mL (≈ 147 µM) | 62.5 µg/mL (≈ 147 µM) | inactive | 21 mm | 18 mm | 7.8 µg/mL (≈ 18.3 µM) | 15 mm | 62.5 µg/mL (≈ 147 µM) | 0 mm | 0 mm | 16 mm | 62.5 µg/mL (≈ 147 µM) | –
NYSTATIN | inactive | inactive | – | inactive | – | inactive | inactive | – | – | – | – | inactive | – | inactive | – | inactive | inactive | inactive | – | –
